The text below walks through data of paper PMC12222688 (Scientific Reports, 2025).

The target of this experiment is plasma kallikrein (pKal) (Homo sapiens, UniProt P03952). Put plainly: cell-free fluorogenic substrate enzyme activity assay with recombinant pKal. Format: biochemical. In a few lines: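 Human recombinant plasma kallikrein was dissolved in deionized water and used with its protein-specific fluorogenic substrate under cell-free conditions. Test compound, at concentrations up to 3000 µg/mL, was incubated with substrate solution for 30 min at 37 °C. Fluorescence was read on a microplate reader. Autofluorescence was subtracted, and relative fluorescence units were normalized to blank samples.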
Chain of plasma kallikrein (pKal) (P03952 20-390): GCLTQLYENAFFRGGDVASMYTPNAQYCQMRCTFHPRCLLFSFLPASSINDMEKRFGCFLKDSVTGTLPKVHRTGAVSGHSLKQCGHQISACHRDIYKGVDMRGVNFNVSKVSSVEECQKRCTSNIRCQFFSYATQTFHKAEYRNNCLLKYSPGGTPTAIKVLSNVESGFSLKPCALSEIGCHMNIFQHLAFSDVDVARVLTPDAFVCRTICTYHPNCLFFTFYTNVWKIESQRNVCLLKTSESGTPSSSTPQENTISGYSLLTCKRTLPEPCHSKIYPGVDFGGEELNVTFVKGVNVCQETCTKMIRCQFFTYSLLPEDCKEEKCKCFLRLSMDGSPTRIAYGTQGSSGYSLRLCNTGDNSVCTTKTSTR
Chain of plasma kallikrein (pKal) (P03952 391-638): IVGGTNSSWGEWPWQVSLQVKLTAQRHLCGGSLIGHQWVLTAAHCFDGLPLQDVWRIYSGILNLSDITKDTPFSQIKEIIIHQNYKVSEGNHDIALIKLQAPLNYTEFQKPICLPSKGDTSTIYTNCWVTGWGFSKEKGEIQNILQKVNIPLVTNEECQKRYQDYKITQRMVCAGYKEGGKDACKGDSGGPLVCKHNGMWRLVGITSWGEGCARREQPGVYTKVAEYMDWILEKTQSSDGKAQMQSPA

SMILES strings stand for the structures. pIC50: −log10 of the molar value.

By pIC50 is commonly meant the negative decadic logarithm of the IC50, by convention in mol/L. Take `C[C@@H]1O[C@@H](O[C@@H]2[C@@H](O)[C@H](OCCc3ccc(O)c(O)c3)O[C@H](CO)[C@H]2OC(=O)/C=C/c2ccc(O)c(O)c2)[C@H](O)[C@H](O)[C@H]1O` [acteoside]: the pIC50 was 3.51.
